Assay results of several laboratories.
Each line is one published result; the experiments were not run side by side.
Target: Myosin-IIIa (MYO3A, Homo sapiens, UniProt Q8NEV4)

O=C(c1ccc(Nc2nccc(-c3cc4ccccc4s3)n2)cc1)N1CCC(N2CCCC2)CC1
remaining binding (binding; competition with immobilised ligand; 1 µM): 100%

COc1cnc(Nc2cccc(S(N)(=O)=O)c2)nc1N1CCN(c2ccccc2)CC1
remaining binding (binding; competition with immobilised ligand; 1 µM): 100%

CCC(=O)N[C@H]1CC[C@@H](C(=O)N(C)c2ccc(-c3nc4ccccc4o3)cc2)C1
remaining binding (cell-free assay; competition with immobilised ligand; 1 µM): 100%

c1cncc(-c2cccc(Nc3nccc(NC4CCCCC4)n3)c2)c1
remaining binding (binding; competition with immobilised ligand; 10 µM): 99%

O=C(NCCCN1CCOCC1)c1ccc(Nc2ncc(Cl)c(-c3ccc(Cl)s3)n2)cc1
remaining binding (binding; competition with immobilised ligand; 1 µM): 95%

COc1ccnn2ncc(-c3ccnc(N(C)C)n3)c12
remaining binding (binding; 1 µM): 96%

FC(F)(F)c1ccc2c(c1)nc(-c1cccnc1)n2C1CC1
remaining binding (cell-free assay; competition with immobilised ligand; 1 µM): 100%

O=C(Nc1c[nH]nc1C(=O)NC1CCNCC1)c1cc(F)cc(F)c1
remaining binding (binding; competition with immobilised ligand; 1 µM): 94%

Cc1nccc(COC(=O)N2C[C@@H]3[C@@H](CNC(=O)c4ccc5[nH]nnc5c4)[C@@H]3C2)n1
remaining binding (binding; competition with immobilised ligand; 1 µM): 99%

C[C@@H](c1ccc(-n2cnc3c(N)ncnc32)cc1)N1CCc2nn(C)c(Cc3ccccc3)c2C1=O
remaining binding (binding; competition with immobilised ligand; 0.1 µM): 97%

CN(C)c1nccc(-c2cnn3ncccc23)n1
remaining binding (binding; 1 µM): 100%

O=C(O)c1cc(-c2ccc(C3CCNCC3)cc2)c2ccc(-c3ccc(C(F)(F)F)cc3)cc2c1
remaining binding (binding; competition with immobilised ligand; 1 µM): 100%

C[C@@H]1CCN(c2nccc(-c3cnn4ncccc34)n2)C1
remaining binding (binding; 1 µM): 100%

COc1cnc(Nc2cccc(S(N)(=O)=O)c2)nc1N1CCN(c2ccccc2)C(=O)C1
remaining binding (binding; competition with immobilised ligand; 1 µM): 100%

CN(C)c1nccc(-c2cnc3ncccn23)n1
remaining binding (binding; 1 µM): 90%

O=C(c1ccc(Nc2ncc(Cl)c(-c3ccc(Cl)s3)n2)cc1)N1CCC(N2CCCC2)CC1
remaining binding (binding; competition with immobilised ligand; 1 µM): 81%

COc1ncc2cc3ccccc3nc2c1C#N
remaining binding (binding; competition with immobilised ligand; 5 µM): 100%

CN(C(=O)c1ccccc1)c1cc(N(C)c2ccc3c(c2)CCc2ccc(C(=O)NCCN4CCOCC4)cc2C3=O)ccc1F
remaining binding (cell-free assay; competition with immobilised ligand; 1 µM): 91%

CN(CCCC(F)(F)F)c1nccc(-c2cnn3ncccc23)n1
remaining binding (binding; 1 µM): 78%

Cc1c(NC(=O)c2cc(C(N)=O)nc3cc(F)ccc23)c(C(F)(F)F)nn1Cc1ccc(C#N)cc1
remaining binding (binding; competition with immobilised ligand; 1 µM): 91%

Cc1cnn2ncc(-c3ccnc(N(C)C)n3)c2c1
remaining binding (binding; 1 µM): 100%
